Tests used:
Coxsackievirus B4 [1] = test: Antiviral activity against Coxsackievirus B4 infected in african green monkey Vero cells assessed as inhibition of virus-induced cytopathicity after 3 days; assay type: functional, organism-based; conditions: Enterovirus B, 72 h
Procedure, shortened: (§1)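 Confluent cell monolayers infected with 100 CCID50 virus; after 2 h adsorption at 37 °C, virus removed and serial compound dilutions added (DMSO stocks 10 mg/ml). Incubated 37 °C for 3 days until complete CPE in untreated virus control. EC50 = concentration protecting 50% of infected cells from viral cytopathogenicity; ">" marks highest concentration tested.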

Human alphaherpesvirus 1 [2] = test: Antiviral activity against HSV1 KOS infected in human HEL cells assessed as inhibition of virus-induced cytopathicity after 3 days; assay type: functional, organism-based; conditions: Human alphaherpesvirus 1, KOS, 72 h
[3] = Cytotoxicity against HEL cells assessed as minimum cytotoxic concentration required to cause microscopically detectable alteration in normal cell morphology; assay type: cell-based; conditions: human
Procedure, shortened: (§2)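 Run in parallel with antiviral assays on uninfected cell cultures; test compounds from 10 mg/ml DMSO stocks in serial dilution. Value is minimum cytotoxic concentration (MCC) producing microscopically detectable alteration of normal cell morphology.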

Human alphaherpesvirus 1 [4] = test: Antiviral activity against thymidine kinase-deficient ACV-resistant HSV1 KOS infected in human HEL cells assessed as inhibition of virus-induced cytopathicity after 3 days; assay type: functional, organism-based; conditions: Human alphaherpesvirus 1, KOS, 72 h
Punta Toro virus = test: Antiviral activity against Punta Toro virus infected in african green monkey Vero cells assessed as inhibition of virus-induced cytopathicity after 3 days; assay type: functional, organism-based; conditions: 72 h
Procedure, shortened: (§3)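 Confluent cell monolayers infected with 100 CCID50 virus; after 2 h adsorption at 37 °C, virus removed and serial compound dilutions added (DMSO stocks 10 mg/ml). Incubated 37 °C for 3 days until complete CPE in untreated virus control.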

Human alphaherpesvirus 2 = test: Antiviral activity against HSV2 G infected in human HEL cells assessed as inhibition of virus-induced cytopathicity after 3 days; assay type: functional, organism-based; conditions: Human alphaherpesvirus 2, strain G, 72 h; procedure, shortened: as §1
[5] = system: Respiratory syncytial virus; test: Antiviral activity against RSV infected in human HeLa cells assessed as inhibition of virus-induced cytopathicity after 3 days; assay type: functional, organism-based; conditions: 72 h; procedure, shortened: as §1
Coxsackievirus B4 [6] = test: Antiviral activity against Coxsackievirus B4 infected in human HeLa cells assessed as inhibition of virus-induced cytopathicity after 3 days; assay type: functional, organism-based; conditions: Enterovirus B, 72 h; procedure, shortened: as §3
[7] = Cytotoxicity against african green monkey Vero cells assessed as minimum cytotoxic concentration required to cause microscopically detectable alteration in normal cell morphology; assay type: cell-based; conditions: chlorocebus sabaeus; procedure, shortened: as §2
Sindbis virus = test: Antiviral activity against Sindbis virus infected in african green monkey Vero cells assessed as inhibition of virus-induced cytopathicity after 3 days postinfection; assay type: functional, organism-based; conditions: 72 h; procedure, shortened: as §1
Vaccinia virus = test: Antiviral activity against Vaccinia virus infected in human HEL cells assessed as inhibition of virus-induced cytopathicity after 3 days; assay type: functional, organism-based; conditions: Orthopoxvirus vaccinia, 72 h
[8] = system: Vesicular stomatitis virus; test: Antiviral activity against Vesicular stomatitis virus infected in human HEL cells assessed as inhibition of virus-induced cytopathicity after 3 days; assay type: functional, organism-based; conditions: 72 h
[9] = Selectivity index, ratio of MCC for human HEL cells to EC50 for sVesicular stomatitis virus; assay type: toxicity, cell-based; conditions: read-out: Selectivity Index
Procedure, shortened: (§4)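 The ratio was MCC/EC50. MCC was the minimum concentration causing microscopically visible change in normal morphology of uninfected HEL, HeLa or Vero cells, scored in parallel with the antiviral test. EC50 came from the CPE assay: 100 CCID50 infection, 2 h adsorption at 37 °C, serial compound dilutions, and 3 days at 37 °C. It was the concentration protecting 50% of cells from virus-induced CPE.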

[10] = system: Mammalian orthoreovirus 1; test: Antiviral activity against Reovirus 1 infected in african green monkey Vero cells assessed as inhibition of virus-induced cytopathicity after 3 days; assay type: functional, organism-based; conditions: Mammalian orthoreovirus 1, Vero, 72 h; procedure, shortened: as §1
[11] = Cytotoxicity against human HeLa cells assessed as minimum cytotoxic concentration required to cause microscopically detectable alteration in normal cell morphology; assay type: cell-based; procedure, shortened: as §2
[12] = system: Vesicular stomatitis virus; test: Antiviral activity against Vesicular stomatitis virus infected in human HeLa cells assessed as inhibition of virus-induced cytopathicity after 3 days; assay type: functional, organism-based; conditions: 72 h
Human respirovirus 3 = test: Antiviral activity against Parainfluenza virus type 3 infected in african green monkey Vero cells assessed as inhibition of virus-induced cytopathicity after 3 days; assay type: functional, organism-based; conditions: Human respirovirus 3, Vero, 72 h; procedure, shortened: as §1
[13] = Selectivity index, ratio of MCC for human HeLa cells to EC50 for Coxsackievirus B4; assay type: toxicity, cell-based; conditions: read-out: Selectivity Index; procedure, shortened: as §4
[14] = Selectivity index, ratio of MCC for african green monkey Vero cells to EC50 for Punta Toro virus; assay type: toxicity, cell-based; conditions: read-out: Selectivity Index; procedure, shortened: as §4
[15] = Selectivity index, ratio of MCC for african green monkey Vero cells to EC50 for Reovirus 1; assay type: toxicity, cell-based; conditions: read-out: Selectivity Index; procedure, shortened: as §4
[16] = Selectivity index, ratio of MCC for african green monkey Vero cells to EC50 for Coxsackievirus B4; assay type: toxicity, cell-based; conditions: read-out: Selectivity Index; procedure, shortened: as §4
[17] = Selectivity index, ratio of MCC for african green monkey Vero cells to EC50 for Sindbis virus; assay type: toxicity, cell-based; conditions: read-out: Selectivity Index; procedure, shortened: as §4

| SMILES | EC50 (Coxsackievirus B4 [1]) [µg/mL] | EC50 (Human alphaherpesvirus 1 [2]) [µg/mL] | MCC [3] [µg/mL] | EC50 (Human alphaherpesvirus 1 [4]) [µg/mL] | EC50 (Punta Toro virus) [µg/mL] | EC50 (Human alphaherpesvirus 2) [µg/mL] | EC50 [5] [µg/mL] | EC50 (Coxsackievirus B4 [6]) [µg/mL] | MCC [7] [µg/mL] | EC50 (Sindbis virus) [µg/mL] | EC50 (Vaccinia virus) [µg/mL] | EC50 [8] [µg/mL] | EC50 [10] [µg/mL] | MCC [11] [µg/mL] | EC50 [12] [µg/mL] | EC50 (Human respirovirus 3) [µg/mL] | other results |
| --- | --- | --- | --- | --- | --- | --- | --- | --- | --- | --- | --- | --- | --- | --- | --- | --- | --- |
| Cc1ccc(C2=NN(C3=NC(=O)CS3)C(c3ccc(OCc4ccccc4)cc3)C2)cc1 (stereo not drawn) | > 20 | > 4 | 20 | > 4 | > 20 | > 4 | > 20 | > 20 | 100 | > 20 | > 4 | > 4 | > 20 | 100 | > 20 | > 20 | selectivity ratio [9]: 5 |
| Cc1ccc(C2=NN(C(N)=S)C(c3ccc(OCc4ccccc4)cc3)C2)cc1 (stereo not drawn) | > 20 | > 20 | 100 | > 20 | > 20 | > 20 | > 0.8 | > 0.8 | 100 | > 20 | > 20 | > 20 | > 20 | 4 | > 0.8 | > 20 | selectivity ratio [13]: 5 |
| CC(=O)N1N=C(c2ccccc2)CC1c1ccc(OCc2ccccc2)cc1 (stereo not drawn) | > 20 | > 20 | 100 | > 20 | > 20 | > 20 | > 100 | > 100 | 100 | > 20 | > 20 | > 20 | > 20 | > 100 | > 100 | > 20 | – |
| CC(=O)N1N=C(c2ccc(C)cc2)CC1c1ccc(OCc2ccccc2)cc1 (stereo not drawn) | > 4 | > 4 | 20 | > 4 | > 4 | > 4 | > 4 | > 4 | 20 | > 4 | > 4 | > 4 | > 4 | 20 | > 4 | > 4 | selectivity ratio [14]: 5; selectivity ratio [15]: 5; selectivity ratio [13]: 5; selectivity ratio [16]: 5; selectivity ratio [17]: 5; selectivity ratio [9]: 5 |
| NC(=S)N1N=C(c2ccc(Cl)cc2)CC1c1ccc(OCc2ccccc2)cc1 (stereo not drawn) | > 100 | > 100 | > 100 | > 100 | > 100 | > 100 | > 100 | > 100 | > 100 | > 100 | > 100 | > 100 | > 100 | > 100 | > 100 | > 100 | – |
| Cc1ccc(C2=NN(c3nc(-c4ccc(C)cc4)cs3)C(c3ccc(OCc4ccccc4)cc3)C2)cc1 (stereo not drawn) | > 100 | > 20 | 100 | > 20 | > 100 | > 20 | > 100 | > 100 | > 100 | > 100 | > 20 | > 20 | > 100 | > 100 | > 100 | > 100 | – |
| Cc1ccc(C2=NN(c3nc(-c4ccc(Cl)cc4)cs3)C(c3ccc(OCc4ccccc4)cc3)C2)cc1 (stereo not drawn) | > 20 | > 20 | 100 | > 20 | > 20 | > 20 | > 20 | > 20 | 100 | > 20 | > 20 | > 20 | > 20 | 100 | > 20 | > 20 | – |
| Clc1ccc(-c2csc(N3N=C(c4ccccc4)CC3c3ccc(OCc4ccccc4)cc3)n2)cc1 (stereo not drawn) | > 20 | > 20 | 100 | > 20 | > 20 | > 20 | > 20 | > 20 | 100 | > 20 | > 20 | > 20 | > 20 | 100 | > 20 | > 20 | – |
| Clc1ccc(C2=NN(c3nc(-c4ccc(Cl)cc4)cs3)C(c3ccc(OCc4ccccc4)cc3)C2)cc1 (stereo not drawn) | > 20 | > 100 | > 100 | > 100 | > 20 | > 100 | > 100 | > 100 | 100 | > 20 | > 100 | > 100 | > 20 | > 100 | > 100 | > 20 | – |
| O=C1CSC(N2N=C(c3ccc(Cl)cc3)CC2c2ccc(OCc3ccccc3)cc2)=N1 (stereo not drawn) | > 20 | > 20 | 100 | > 20 | > 20 | > 20 | > 20 | > 20 | 100 | > 20 | > 20 | > 20 | > 20 | 100 | > 20 | > 20 | – |

Source: ChEMBL document CHEMBL1153616, “Synthesis and antiviral activity of new pyrazole and thiazole derivatives” (Eur J Med Chem, 2009)
